# Test results taken from publication PMC7274130 (Biochimica et Biophysica Acta. Proteins and Proteomics, 2020).
# Key:
# [1] = Degradation of [3H]-THF-γ2 on incubation with mouse whole blood; type: in vitro ADME; conditions: 37 °C, radio-TLC; for amount of minor degradation product, % of total: over the 60 min incubation with [3H]-THF
# [2] = Degradation of [3H]-THF-γ2 on incubation with human whole blood; type: in vitro ADME; conditions: 37 °C, radio-TLC, mean ± SD, n = 3
# Outline: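 Heparinized whole blood from three healthy male donors. 1 ml was pre-warmed 5 min at 37 °C, then spiked with [3H]-THF (Pro- or C-terminal Leu-labelled; final 93 nmol ml−1) and shaken at 37 °C, sampled 0–60 min. Stopped with ice-cold water/acetonitrile; supernatants were dichloromethane-extracted. The aqueous phase went to silica radio-TLC with 1 cm scintillation counting, and fragments were assigned by synthetic-peptide Rf. Mean ± […], n = 3.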
# [3] = Degradation of [3H]-THF-γ2 on incubation with rat whole blood; type: in vitro ADME; conditions: 37 °C, radio-TLC, mean ± SD, n = 3
# [4] = cited from earlier work
# [5] = 60 min incubation with [3H]-THF
substance,measurement,setting,value
H-LEDGPK-OH [1–6],"amount of minor degradation product, % of total",[1],< 10 % of total
H-DGPKFL-OH [3–8],"concentration of degradation product, % of the total peptides present",[2]; [5],30.36% ± 7.84
same,"concentration of degradation product, % of the total peptides present",[3]; 20 min incubation with [3H]-THF,27.80% ± 3.32
H-Gly-Pro-Lys-Phe-Leu-OH [4–8],"amount of minor degradation product, % of total",[1],< 10 % of total
H-Glu-Asp-Gly-Pro-Lys-OH [2–6],"concentration of degradation product, % of the total peptides present",[2]; 5 min incubation with [3H]-THF,2.16% ± 0.96
same,"concentration of degradation product, % of the total peptides present","[1]; 60 min incubation with [3H]-THF, mean ± SD, n = 3",36.52% ± 2.69
same,"concentration of degradation product, % of the total peptides present",[3]; 5 min incubation with [3H]-THF,4.72% ± 1.05
same,"concentration of degradation product, % of the total peptides present",[3]; [5],54.90% ± 0.87
H-LEDGPKFL-OH [THF-γ2],half-life of THF in human plasma,[4],about 12 min
